Experimental data of several laboratories.
Each line is one published result; the experiments were not run side by side.
Effect on: enzyme activity
Mode: inhibitor
CHEK2: Serine/threonine-protein kinase Chk2 (CHEK2, Homo sapiens, UniProt O96017)

Compound	target	assay	conditions	remaining activity
COc1cc(Nc2cnc(C#N)c(O[C@H](C)CN(C)C)n2)ncc1-c1cnn(C)c1	CHEK2	radiometric	1 µM	81%
Cc1ccc(C(=O)Nc2ccc(CN3CCN(C)CC3)c(C(F)(F)F)c2)cc1C#Cc1cnc2cccnn12	CHEK2	–	23.5 nM	98%
CCCOc1ccc(OC)c(F)c1C(=O)c1ccc(C(=O)N[C@@H]2CNC[C@H]2NC(=O)c2ccc3[nH]ncc3c2)cc1	CHEK2	–	10 µM	13%
O=C(Nc1cnn(-c2csc(C(=O)NC3COC3)c2)c1)Nc1c(F)cccc1Cl	CHEK2	–	5 µM	91.5%
Cc1cnc(NC2CCOCC2)nc1-n1cnc(C(=O)NC(CN)c2cc(F)cc(Cl)c2)c1 (centres unmarked)	Serine/threonine-protein kinase Chk2 (CHEK2, Homo sapiens, UniProt O96017, R145W)	radiometric	1 µM	79%
Nc1nc(NC2CCCCC2)sc1C(=O)c1ccccc1	CHEK2	–	10 µM	61%
Oc1cccc(-c2nc(N3CCOCC3)c3oc4ncccc4c3n2)c1	CHEK2	–	10 µM	85%
CCN(CC)c1ccc(C2=NNC(=O)CC2C)cc1[N+](=O)[O-] (centres unmarked)	CHEK2	–	10 µM	101%
CC(C)(C)c1nc(-c2cccc(NS(=O)(=O)c3c(F)cccc3F)c2F)c(-c2ccnc(N)n2)s1	CHEK2	radiometric	1 µM	103%
Cc1ccc(NC(=O)c2ccc(C)c(C(F)(F)F)c2)cc1C#Cc1nn(C2CCC(O)CC2)c2ncnc(N)c12 (centres unmarked)	Serine/threonine-protein kinase Chk2 (CHEK2, Homo sapiens, UniProt O96017, I157T)	–	10 µM	103%
COc1cc(Cl)c(C(=O)N[C@@H](CN[C@H]2CC[C@@H](N)CC2)Cc2ccc(C#N)cc2)cc1-c1ccc(CN[C@H](C)c2ccc(C)cc2)o1	CHEK2	–	1 µM	98%
